We go through 28 molecules from ChEMBL document CHEMBL4346747, “Alkynamide phthalazinones as a new class of TbrPDEB1 inhibitors” (Bioorg Med Chem, 2019).

Series [1] in a line: Cytotoxicity against human MRC5 SV2 cells assessed as reduction in cell viability measured after 72 hrs by resazurin dye based fluorimetric analysis. (Resazurin is reduced to fluorescent resorufin, in cell work by metabolically active cells.)
Series [2] deals with Trypanosoma brucei. The series is described as follows: Antitrypanosomal activity against suramin sensitive Trypanosoma brucei Squib427 trypomastigotes assessed as reduction in parasitic cell viability measured after 72 hrs by resazurin dye based fluorimetric analysis. To be noted: Squib427, 72 h. It is filed as functional, organism-based. The essentials:
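Suramin-sensitive Squib-427 trypomastigotes cultured in HMI-9 with 10% heat-inactivated FCS at 37 °C, 5% CO2. About 1.5 × 10^4 parasites per well, five concentrations (64, 16, 4, 1, 0.25 μM), DMSO ≤0.5%, 72 h at 37 °C. Resazurin added, fluorescence read 24 h later (ex 550/em 590 nm) as % viability reduction vs control. Suramin reference; duplicate experiments, mean ± S.E.M.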

The target of series [3] is T1, Class 1 phosphodiesterase PDEB1 (Trypanosoma brucei, UniProt Q8WQX9).
T1 sequence (Q8WQX9 whole entry): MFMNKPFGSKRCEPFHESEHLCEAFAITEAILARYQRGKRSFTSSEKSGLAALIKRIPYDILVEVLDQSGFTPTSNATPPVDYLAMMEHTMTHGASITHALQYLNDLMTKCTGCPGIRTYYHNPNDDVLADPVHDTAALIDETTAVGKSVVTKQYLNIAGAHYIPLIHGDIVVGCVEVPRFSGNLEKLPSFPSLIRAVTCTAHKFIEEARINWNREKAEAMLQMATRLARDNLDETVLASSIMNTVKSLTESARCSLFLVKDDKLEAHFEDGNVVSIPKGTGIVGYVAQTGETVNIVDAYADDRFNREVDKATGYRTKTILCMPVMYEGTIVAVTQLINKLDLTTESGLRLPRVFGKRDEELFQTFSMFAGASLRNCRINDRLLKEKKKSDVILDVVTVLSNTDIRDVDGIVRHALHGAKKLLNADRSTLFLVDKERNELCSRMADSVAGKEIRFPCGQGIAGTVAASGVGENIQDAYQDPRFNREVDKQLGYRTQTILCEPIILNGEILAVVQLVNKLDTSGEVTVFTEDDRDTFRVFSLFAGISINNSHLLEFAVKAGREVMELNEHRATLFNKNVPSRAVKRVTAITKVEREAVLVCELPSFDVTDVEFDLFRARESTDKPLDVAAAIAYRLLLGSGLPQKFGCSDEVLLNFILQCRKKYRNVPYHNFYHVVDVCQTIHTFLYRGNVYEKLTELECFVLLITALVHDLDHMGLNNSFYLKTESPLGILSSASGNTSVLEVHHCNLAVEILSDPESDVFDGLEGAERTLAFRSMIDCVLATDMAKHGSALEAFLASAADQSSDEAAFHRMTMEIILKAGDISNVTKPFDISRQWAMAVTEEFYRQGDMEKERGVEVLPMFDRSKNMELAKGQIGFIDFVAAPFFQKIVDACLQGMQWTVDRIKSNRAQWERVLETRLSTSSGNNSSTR
The series is described as follows: Inhibition of Trypanosoma brucei PDEB1 catalytic domain (565 to 918 residues) expressed in Escherichia coli BL21 incubated for 20 mins using cAMP as substrate by PDELight HTS cAMP phosphodiesterase Kit based luminometry.

Series [4] is described as follows: Cytotoxicity against human MRC5 SV2 cells assessed as reduction in cell viability at 64 uM measured after 72 hrs by resazurin dye based fluorimetric analysis.
In series [5] the target is 3',5'-cyclic-AMP phosphodiesterase 4B (Homo sapiens, UniProt Q07343). In words: Inhibition of human PDE4B catalytic domain incubated for 20 mins using cAMP as substrate by PDELight HTS cAMP phosphodiesterase Kit based luminometry.
Sequence of 3',5'-cyclic-AMP phosphodiesterase 4B (Q07343 whole entry, the tested form may be a part): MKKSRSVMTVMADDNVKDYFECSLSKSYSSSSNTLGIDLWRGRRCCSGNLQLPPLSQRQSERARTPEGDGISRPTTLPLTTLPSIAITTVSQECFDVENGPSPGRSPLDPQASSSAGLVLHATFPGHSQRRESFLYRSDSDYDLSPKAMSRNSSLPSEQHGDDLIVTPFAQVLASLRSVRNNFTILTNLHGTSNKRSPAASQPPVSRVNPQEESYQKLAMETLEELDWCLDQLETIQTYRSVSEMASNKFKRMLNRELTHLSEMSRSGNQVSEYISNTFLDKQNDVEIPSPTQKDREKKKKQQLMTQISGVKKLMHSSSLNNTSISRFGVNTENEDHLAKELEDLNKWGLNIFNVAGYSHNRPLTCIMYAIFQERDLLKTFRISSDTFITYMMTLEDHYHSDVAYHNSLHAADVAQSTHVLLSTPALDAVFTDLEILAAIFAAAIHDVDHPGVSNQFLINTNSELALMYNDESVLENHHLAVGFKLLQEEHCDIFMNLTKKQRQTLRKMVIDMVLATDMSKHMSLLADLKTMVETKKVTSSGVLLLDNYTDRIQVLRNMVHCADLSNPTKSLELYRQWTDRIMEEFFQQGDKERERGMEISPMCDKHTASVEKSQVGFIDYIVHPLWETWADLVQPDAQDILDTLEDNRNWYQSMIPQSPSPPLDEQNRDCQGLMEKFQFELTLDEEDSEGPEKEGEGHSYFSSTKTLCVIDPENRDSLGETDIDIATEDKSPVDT
For series [6], the system named is Trypanosoma brucei. In words: Antitrypanosomal activity against bloodstream of Trypanosoma brucei trypanosomes assessed as increase in intracellular cAMP level at 8 uM measured per 5x10^6 cells after 4 hrs by direct cAMP enzyme immunoassay kit based ELISA (reference value: 6.66 pmol). It is filed as functional. In general terms: Cyclic AMP is a second messenger, typically raised through Gs and lowered through Gi signalling.

The test system of series [7] is Trypanosoma brucei. The series is described as follows: Antitrypanosomal activity against bloodstream of Trypanosoma brucei trypanosomes assessed as increase in intracellular cAMP level at 3.2 uM measured per 5x10^6 cells after 4 hrs by direct cAMP enzyme immunoassay kit based ELISA (reference value: 6.66 pmol). Format: functional.

By CC50 is commonly meant the concentration at which the toxic effect on the cells reaches its halfway point. With `COc1ccc(C2=NN(C(C)C)C(=O)[C@@H]3CC=CC[C@H]23)cc1-c1ccc(C(=O)NCC(N)=O)cc1`, in series [1], the CC50 at 72 h is 31600 nM. Also, the IC50 in the series with Trypanosoma brucei [2] (read-out: pIC50 (converted)) is 6310 nM.
For `COc1ccc(C2=NN(C3CCCCCC3)C(=O)[C@@H]3CC=CC[C@H]23)cc1-c1ccc(C(=O)NCC(N)=O)cc1` the same measures were 39800 nM and 5010 nM.
As usually defined, the Ki is the equilibrium dissociation constant of an inhibitor or competing ligand from its target. In turn, `COc1ccc(C2=NN(C3CCCCCC3)C(=O)[C@@H]3CC=CC[C@H]23)cc1-c1ccc2c(c1)CNC2=O` showed a Ki in series [3] of 1580 nM.
Consider `COc1ccc(C2=NN(C(C)C)C(=O)[C@@H]3CC=CC[C@H]23)cc1N1CC(C(N)=O)C1`, for which, in series [3], the Ki was > 10000 nM.
Still for that read-out and setting: the result for `COc1ccc(C2=NN(C3CCCCCC3)C(=O)[C@@H]3CC=CC[C@H]23)cc1-c1ccc(C(=O)NCC(N)=O)c(F)c1` reads 794 nM.
On the same count and under the same terms, the figure for `COCCN1Cc2cc(-c3cc(C4=NN(C5CCCCCC5)C(=O)[C@@H]5CC=CC[C@H]45)ccc3OC)ccc2C1=O` (relative stereo) is 1260 nM; for `COc1ccc(C2=NN(C3CCCCCC3)C(=O)[C@@H]3CC=CC[C@H]23)cc1C#Cc1cnco1` (relative stereo) it is > 10000 nM; for `C#Cc1cc(C2=NN(C3CCCCCC3)C(=O)[C@@H]3CC=CC[C@H]23)ccc1OC` (relative stereo) it is 3980 nM.
`CCCCNC(=O)c1ccc(-c2cc(C3=NN(C(C)C)C(=O)[C@@H]4CC=CC[C@H]34)ccc2OC)s1` (relative stereo): the Ki in series [3] is > 10000 nM.
Same read-out and setting: the result for `COc1ccc(C2=NN(C(C)C)C(=O)[C@@H]3CC=CC[C@H]23)cc1-c1ccc(C(=O)NCc2ccco2)s1` (relative stereo) reads > 10000 nM.
Regarding `COc1ccc(C2=NN(C3CCCCCC3)C(=O)[C@@H]3CC=CC[C@H]23)cc1C#CC(=O)NCc1ccco1` (relative stereo), the Activity entry in series [4] is recorded as “Non-Toxic”. The Ki was 501 nM in series [3] and 398 nM in series [5]. Besides, the CC50 at 72 h in series [1] was 50100 nM. The IC50 in the series on Trypanosoma brucei [2] (read-out: IC50) was 600 nM; in the series on Trypanosoma brucei [2] (read-out: pIC50 (converted)), 631 nM.
`COc1ccc(C2=NN(C3CCCCCC3)C(=O)[C@@H]3CC=CC[C@H]23)cc1C#CC(N)=O` (relative stereo): the Activity in the series on Trypanosoma brucei [6] worked out at 311 pmol; in the series with Trypanosoma brucei [7], 19.8 pmol. Besides, in series [1], the CC50 at 72 h is 10000 nM. Further, the IC50 in the series on Trypanosoma brucei [2] (read-out: pIC50 (converted)) was 1000 nM.
In series [3], `COc1ccc(C2=NN(C3CCCCCC3)C(=O)[C@@H]3CC=CC[C@H]23)cc1C#CC(=O)N1CCOCC1` (relative stereo) showed an inhibition constant Ki of 1000 nM.
As to `COc1ccc(C2=NN(C3CCCCCC3)C(=O)[C@@H]3CC=CC[C@H]23)cc1-c1ccc(C(=O)NCC(N)=O)cc1C` (relative stereo), the Ki in series [3] was > 10000 nM.
For `COc1ccc(C2=NN(C3CCCCCC3)C(=O)[C@@H]3CC=CC[C@H]23)cc1C#CC(=O)NCC(N)=O` (relative stereo), the Ki in series [3] was 631 nM. The CC50 at 72 h in series [1] is 3980 nM. Also, the IC50 with Trypanosoma brucei [2] (read-out: pIC50 (converted)) is 3980 nM.
In series [3], `COc1ccc(C2=NN(C(C)C)C(=O)[C@@H]3CC=CC[C@H]23)cc1-c1ccc(C(N)=O)s1` (relative stereo) showed a Ki of 10000 nM.
Consider `CCCCNC(=O)C#Cc1cc(C2=NN(C3CCCCCC3)C(=O)[C@@H]3CC=CC[C@H]23)ccc1OC` (relative stereo), for which the Activity result in series [4] is “Non-Toxic”. The figures for the inhibition constant Ki in series [3] and in series [5] were 398 nM and 631 nM, respectively. Besides, the CC50 at 72 h in series [1] was > 63100 nM. Also, the IC50 was 600 nM in the series on Trypanosoma brucei [2] (read-out: IC50) and 631 nM in the series with Trypanosoma brucei [2] (read-out: pIC50 (converted)).
Consider `COCCNC(=O)C#Cc1cc(C2=NN(C3CCCCCC3)C(=O)[C@@H]3CC=CC[C@H]23)ccc1OC` (relative stereo), for which the Ki in series [3] is 794 nM; in series [5] it was 1580 nM. The CC50 at 72 h in series [1] is > 63100 nM. Further, the IC50 with Trypanosoma brucei [2] (read-out: pIC50 (converted)) was > 63100 nM.
`COCCNC(=O)c1ccc(-c2cc(C3=NN(C(C)C)C(=O)[C@@H]4CC=CC[C@H]34)ccc2OC)s1` (relative stereo): the Ki in series [3] is > 10000 nM.
Still for that read-out and setting: the result for `CCCCNC(=O)C1CN(c2cc(C3=NN(C(C)C)C(=O)[C@@H]4CC=CC[C@H]34)ccc2OC)C1` (relative stereo) reads > 10000 nM.
Turning to `COc1ccc(C2=NN(C(C)C)C(=O)[C@@H]3CC=CC[C@H]23)cc1-c1ccc(C(=O)NCC(N)=O)s1` (relative stereo), in series [3], the Ki is > 10000 nM.
On the same count and under the same terms, the figure for `COc1cc(-c2cc(C3=NN(C4CCCCCC4)C(=O)[C@@H]4CC=CC[C@H]34)ccc2OC)ccc1C(=O)NCC(N)=O` (relative stereo) is 6310 nM; for `COc1ccc(C2=NN(C(C)C)C(=O)[C@@H]3CC=CC[C@H]23)cc1N1CC(C(=O)NCC(N)=O)C1` (relative stereo) it is > 10000 nM; for `COc1ccc(C2=NN(C3CCCCCC3)C(=O)[C@@H]3CC=CC[C@H]23)cc1-c1ccc2c(c1)CN(CC(N)=O)C2=O` (relative stereo) it is 1260 nM.
In turn, `COc1ccc(C2=NN(C3CCCCCC3)C(=O)[C@@H]3CC=CC[C@H]23)cc1-c1ccc(C(=O)NCC(N)=O)cc1F` (relative stereo) gave a Ki in series [3] of 2000 nM.
Still for that read-out and setting: the figure for `COc1cc(C(=O)NCC(N)=O)ccc1-c1cc(C2=NN(C3CCCCCC3)C(=O)[C@@H]3CC=CC[C@H]23)ccc1OC` (relative stereo) is 7940 nM; for `COc1ccc(C2=NN(C(C)C)C(=O)[C@@H]3CC=CC[C@H]23)cc1N1CC(C(=O)NCc2ccco2)C1` (relative stereo) it is > 10000 nM.
For `COc1ccc(C2=NN(C3CCCCCC3)C(=O)[C@@H]3CC=CC[C@H]23)cc1-c1ccc(C(=O)NCC(N)=O)c(C)c1` (relative stereo), in series [3], affinity was put at a Ki of 2000 nM.
